Test results published in ChEMBL document CHEMBL1240421, “Synthesis and evaluation of graveoline and graveolinine derivatives with potent anti-angiogenesis activities” (Eur J Med Chem, 2010).
Activity calls are given as the source filed them. No cut-off for these calls is given here.

Legend:
[1] = species: Gallus gallus; test: Antiangiogenic activity in fertilized chicken eggs at 30 ug/10 uL after 48 hrs by CAM assay; assay type: functional; details: Egg
Method in brief: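 Test agent applied to the chick CAM at 30 µg/10 µL, 10 eggs per treatment; 0.9% NaCl as negative control, thalidomide as positive control. After 48 h, CAMs fixed in 4% paraformaldehyde, vessels counted in three random microscope fields around the filter disc.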

[2] = system: HUVEC; test: Inhibition of HUVEC cell adhesion to collagen at 15 uM; details: Homo sapiens
[3] = system: HUVEC; test: Cytotoxicity against HUVEC cells after 48 hrs by MTT assay; assay type: cell-based; details: Homo sapiens
Method in brief: (§1)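 Cells seeded at 5000 per well, exposed to a range of concentrations. MTT step, then 4 h further incubation. Formazan dissolved in DMSO, OD read at 490 nm. Triplicate wells; IC50 taken from curves of mean OD versus concentration.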

[4] = Cytotoxicity against human GLC82 cells after 48 hrs by MTT assay; assay type: functional, cell-based; details: GLC82, 48 h; method in brief: as §1
[5] = system: NCI-H460; test: Cytotoxicity against human NCI-H460 cells after 48 hrs by MTT assay; assay type: functional, cell-based; details: NCI-H460, 48 h; method in brief: as §1
[6] = system: HUVEC; test: Inhibition of HUVEC cell adhesion to collagen at 30 uM after 3 hrs
[7] = system: HUVEC; test: Inhibition of HUVEC cell adhesion to collagen at 15 uM after 3 hrs; assay type: functional; details: Homo sapiens
Method in brief: (§2)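 Wells coated overnight at room temperature with rat tail tendon type I collagen in PBS, blocked with 0.2% BSA for 2 h at 37 °C. HUVEC resuspended in DMEM and added at 10⁴ cells/ml with compound, incubated 1 or 3 h at 37 °C. After washing, attached cells stained with 0.2% crystal violet and solubilized in 2% SDS; OD at 570 nm. Triplicate wells, three independent experiments.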

[8] = system: HUVEC; test: Inhibition of migration of HUVEC cellss at 15 to 30 uM; assay type: functional, Homo sapiens
Method in brief: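 Scratch-wound assay: HUVEC plated at 20 000 cells per well, monolayer scraped with a rubber policeman, then incubated 24 h with or without compound. Two random pictures per wound; migration area measured. Triplicate measurements, at least three experiments.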

[9] = system: HUVEC; test: Inhibition of HUVEC cell adhesion to collagen at 30 uM after 1 hr; assay type: functional; details: Homo sapiens; method in brief: as §2
[10] = system: HUVEC; test: Inhibition of HUVEC cell adhesion to collagen at 15 uM after 1 hr; assay type: functional, cell-based; details: Homo sapiens; method in brief: as §2

Question: Which Activity [1] does the source give for `Cc1ccc(-c2cc(NCCCN3CCOCC3)c3ccccc3n2)cc1` here?
Answer: Active

Question: What about the inhibition at 15 µM [2] of the same compound?
Answer: 47.2%

Question: And the IC50 [3]?
Answer: 45.2 µM

Question: What about the IC50 [4] of the same compound?
Answer: 49.5 µM

Question: And the IC50 [5]?
Answer: 11.5 µM

Question: And the “inhibition (INH)” value [6]?
Answer: 49.2%

Question: Which Activity [1] does the source give for `Cc1ccc(-c2cc(NCCN(C)C)c3ccccc3n2)cc1` here?
Answer: Active

Question: What about the inhibition at 15 µM [2] of the same compound?
Answer: 52.2%

Question: And the IC50 [3]?
Answer: 30.3 µM

Question: What about the IC50 [4] of the same compound?
Answer: 20.6 µM

Question: And the IC50 [5]?
Answer: 6.1 µM

Question: What about the “inhibition (INH)” value [6] of the same compound?
Answer: 48.2%

Question: For `Cc1ccc(-c2cc(=O)c3ccccc3n2C)cc1`, which inhibition at 15 µM [2] is on record?
Answer: 30.3%

Question: What about the IC50 [3] of the same compound?
Answer: > 100 µM

Question: What about the IC50 [4] of the same compound?
Answer: > 100 µM

Question: What about the IC50 [5] of the same compound?
Answer: > 100 µM

Question: What about the “inhibition (INH)” value [6] of the same compound?
Answer: 8.1%

Question: With `COc1cc(-c2ccc(COC(=O)c3cccs3)cc2)nc2ccccc12` as the compound, how does the inhibition at 15 µM [2] read?
Answer: 37.4%

Question: What about the IC50 [3] of the same compound?
Answer: > 100 µM

Question: What about the IC50 [4] of the same compound?
Answer: > 100 µM

Question: And the IC50 [5]?
Answer: > 100 µM

Question: And the “inhibition (INH)” value [6]?
Answer: 27.4%

Question: For `Clc1cc(-c2ccc(CNCCCN3CCOCC3)cc2)nc2ccccc12`, which inhibition at 15 µM [2] is on record?
Answer: 67.8%

Question: What about the IC50 [3] of the same compound?
Answer: 22.4 µM

Question: And the IC50 [4]?
Answer: 30.6 µM

Question: And the IC50 [5]?
Answer: 21.1 µM

Question: What about the “inhibition (INH)” value [6] of the same compound?
Answer: 72.3%

Question: With `c1ccc2c(NCCCN3CCOCC3)cc(-c3ccc(CNCCCN4CCOCC4)cc3)nc2c1` as the compound, how does the inhibition at 15 µM [7] read?
Answer: 46.2%

Question: What about the “inhibition (INH)” value [8] of the same compound?
Answer: 49.2%

Question: And the IC50 [3]?
Answer: 56.5 µM

Question: And the IC50 [4]?
Answer: 34.4 µM

Question: And the IC50 [5]?
Answer: 42.3 µM

Question: What about the inhibition at 30 µM [9] of the same compound?
Answer: 15.8%

Question: What about the IC50 [10] of the same compound?
Answer: > 100 µM

Question: Which Activity [1] does the source give for `COc1ccc(Nc2cc(-c3ccc(C)cc3)nc3ccccc23)cc1` here?
Answer: Active

Question: And the inhibition at 15 µM [2]?
Answer: 42.4%

Question: And the IC50 [3]?
Answer: 14.3 µM

Question: And the IC50 [4]?
Answer: 34.2 µM

Question: And the IC50 [5]?
Answer: 24.2 µM

Question: What about the “inhibition (INH)” value [6] of the same compound?
Answer: 48.1%

Question: Which results are given for `Cc1ccc(-c2cc(Cl)c3ccccc3n2)cc1`?
Answer: inhibition at 15 µM [2]: 39%; IC50 [3]: > 100 µM; IC50 [4]: > 100 µM; IC50 [5]: > 100 µM; inhibition (INH) [6]: 35.2%

Question: For `COc1cc(-c2ccc(CO)cc2)nc2ccccc12`, which inhibition at 15 µM [2] is on record?
Answer: 27.5%

Question: What about the IC50 [3] of the same compound?
Answer: > 100 µM

Question: What about the IC50 [4] of the same compound?
Answer: > 100 µM

Question: And the IC50 [5]?
Answer: > 100 µM

Question: And the “inhibition (INH)” value [6]?
Answer: 19.4%

Question: For `CN(C)CCCNCc1ccc(-c2cc(=O)c3ccccc3n2C)cc1`, which inhibition at 15 µM [2] is on record?
Answer: 31.9%

Question: And the IC50 [3]?
Answer: 99.7 µM

Question: What about the IC50 [4] of the same compound?
Answer: > 100 µM

Question: What about the IC50 [5] of the same compound?
Answer: > 100 µM

Question: What about the “inhibition (INH)” value [6] of the same compound?
Answer: 42%

Question: What does the source list for `Cc1ccc(-c2cc(NCCCO)c3ccccc3n2)cc1`?
Answer: Activity [1]: Active; inhibition at 15 µM [2]: 44.2%; IC50 [3]: 63.5 µM; IC50 [4]: 60.3 µM; IC50 [5]: 48.1 µM; inhibition (INH) [6]: 33.8%

Question: For `Cc1ccc(-c2cc(NCCO)c3ccccc3n2)cc1`, which Activity [1] is on record?
Answer: Active

Question: And the inhibition at 15 µM [2]?
Answer: 38.3%

Question: What about the IC50 [3] of the same compound?
Answer: 73.7 µM

Question: What about the IC50 [4] of the same compound?
Answer: 61.1 µM

Question: And the IC50 [5]?
Answer: 53.7 µM

Question: What about the “inhibition (INH)” value [6] of the same compound?
Answer: 40%

Question: With `COc1ccc(-c2cc(Cl)c3ccccc3n2)cc1` as the compound, how does the inhibition at 15 µM [2] read?
Answer: 52.6%

Question: What about the IC50 [3] of the same compound?
Answer: > 100 µM

Question: And the IC50 [4]?
Answer: > 100 µM

Question: What about the IC50 [5] of the same compound?
Answer: > 100 µM

Question: And the “inhibition (INH)” value [6]?
Answer: 48.2%

Question: Which inhibition at 15 µM [2] does the source give for `COc1ccc(-c2cc(NCCO)c3ccccc3n2)cc1` here?
Answer: 54.1%

Question: What about the IC50 [3] of the same compound?
Answer: 74.1 µM

Question: And the IC50 [4]?
Answer: 56.2 µM

Question: And the IC50 [5]?
Answer: 38.3 µM

Question: What about the “inhibition (INH)” value [6] of the same compound?
Answer: 54.9%

Question: With `COc1cc(-c2ccc(C)cc2)nc2ccccc12` as the compound, how does the inhibition at 15 µM [2] read?
Answer: 35.4%

Question: And the IC50 [3]?
Answer: > 100 µM

Question: And the IC50 [4]?
Answer: > 100 µM

Question: What about the IC50 [5] of the same compound?
Answer: > 100 µM

Question: What about the “inhibition (INH)” value [6] of the same compound?
Answer: 20.3%

Question: With `COc1ccc(-c2cc(NCCCO)c3ccccc3n2)cc1` as the compound, how does the inhibition at 15 µM [2] read?
Answer: 45.3%

Question: What about the IC50 [3] of the same compound?
Answer: 47.6 µM

Question: And the IC50 [4]?
Answer: 40.9 µM

Question: What about the IC50 [5] of the same compound?
Answer: 24 µM

Question: And the “inhibition (INH)” value [6]?
Answer: 56.4%
